Data set [1] addresses T1, Fatty-acid amide hydrolase 1 (Rattus norvegicus, UniProt P97612).
T1 sequence (P97612 whole entry): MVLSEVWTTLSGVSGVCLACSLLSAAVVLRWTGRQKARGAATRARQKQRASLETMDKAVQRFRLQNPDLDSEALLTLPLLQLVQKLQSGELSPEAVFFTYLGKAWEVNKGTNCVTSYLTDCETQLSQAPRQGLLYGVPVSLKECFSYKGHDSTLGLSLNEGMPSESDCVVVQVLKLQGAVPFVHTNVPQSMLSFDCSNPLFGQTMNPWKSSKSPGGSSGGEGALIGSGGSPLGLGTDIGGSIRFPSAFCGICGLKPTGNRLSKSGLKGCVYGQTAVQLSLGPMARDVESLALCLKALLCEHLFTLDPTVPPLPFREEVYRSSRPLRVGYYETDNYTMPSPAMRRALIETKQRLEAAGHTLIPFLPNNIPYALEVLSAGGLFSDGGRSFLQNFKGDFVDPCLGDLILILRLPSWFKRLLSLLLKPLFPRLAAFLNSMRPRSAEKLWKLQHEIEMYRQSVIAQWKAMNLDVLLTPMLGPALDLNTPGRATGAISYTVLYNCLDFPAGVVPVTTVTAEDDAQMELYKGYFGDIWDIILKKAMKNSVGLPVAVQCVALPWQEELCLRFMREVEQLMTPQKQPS
In words: Inhibition of FAAH in rat RBL cell assessed as conversion of [3H]AEA to [3H]ethanolamine by scintillation counting. In kind it is cell-based.

A short description of data set [2]: Drug uptake in rat blood at 0.5 mg/kg, iv after 2 hrs. The following applies: read-out: Drug uptake. The class given is ADME, organism-based. Details: dose 0.5 mg/kg, route intravenous. Summed up:
(§1)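 Following 0.5 mg/Kg i.v. dosing in rats, total compound concentrations measured in plasma, blood and brain at 0.5 h and 2 h.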

Data set [3] has as its target T2, Fatty-acid amide hydrolase 1 (Homo sapiens, UniProt O00519).
T2 sequence (O00519 whole entry): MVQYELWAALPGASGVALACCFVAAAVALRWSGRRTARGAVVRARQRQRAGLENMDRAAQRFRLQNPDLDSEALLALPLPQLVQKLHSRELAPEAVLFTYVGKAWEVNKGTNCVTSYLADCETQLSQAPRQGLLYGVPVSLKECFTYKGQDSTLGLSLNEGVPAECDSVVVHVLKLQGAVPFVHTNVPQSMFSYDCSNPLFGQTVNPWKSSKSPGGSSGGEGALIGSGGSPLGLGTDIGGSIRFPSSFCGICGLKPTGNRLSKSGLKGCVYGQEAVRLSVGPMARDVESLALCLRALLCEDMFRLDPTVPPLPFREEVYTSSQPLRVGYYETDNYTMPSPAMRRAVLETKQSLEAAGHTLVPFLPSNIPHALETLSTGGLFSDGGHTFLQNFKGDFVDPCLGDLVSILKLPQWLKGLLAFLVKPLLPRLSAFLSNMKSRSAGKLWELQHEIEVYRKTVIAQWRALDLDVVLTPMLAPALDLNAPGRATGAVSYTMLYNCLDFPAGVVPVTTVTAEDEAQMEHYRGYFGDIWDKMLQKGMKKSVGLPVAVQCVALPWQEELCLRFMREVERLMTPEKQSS
In words: Inhibition of human FAAH assessed as hydrolysis of anandamido-amino-methyl-cumarin.

The nature of data set [4]: Plasma concentration in rat at 0.5 mg/kg, iv after 2 hrs. In kind it is ADME, organism-based. Also noted: dose 0.5 mg/kg, route intravenous. Summed up:
as §1

The nature of data set [5]: Permeability across pig LLC-PK1 cells. The class given is ADME, cell-based, Sus scrofa. Conditions: read-out: permeability.
Data set [6] in a line: Bioavailability in rat. In kind it is ADME, organism-based. The following applies: in vivo.
Data set [7] deals with P-gp. In words: Permeability efflux ratio in P-gp expressing pig LLC-PK1 cells. In kind it is ADME, cell-based, Sus scrofa. The method in brief: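 Measured across LLC-PK1 cell monolayers, following a method from an earlier report.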
A short description of data set [8]: Mean residence time in rat at 2 mg/kg, po. The class given is ADME, organism-based. Details: dose 2 mg/kg, route oral. Conditions: in vivo.
The nature of data set [9]: Volume of distribution at steady state in rat at 0.5 mg/kg, iv. In kind it is ADME, organism-based. Also noted: dose 0.5 mg/kg, route intravenous. Conditions: in vivo, read-out: Vdss. The method in brief:
(§2)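 Rats dosed 0.5 mg/Kg intravenously; clearance and steady-state volume of distribution derived from plasma exposure; values are means of at least two animals.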

Data set [10] concerns the target T2, Fatty-acid amide hydrolase 1. In words: Inhibition of FAAH in human T84 cell assessed as conversion of [3H]AEA to [3H]ethanolamine by scintillation counting.
Data set [11] deals with T1, Fatty-acid amide hydrolase 1. In words: Inhibition of rat FAAH assessed as hydrolysis of anandamido-amino-methyl-cumarin.
A short description of data set [12]: Drug uptake in rat brain at 0.5 mg/kg, iv after 2 hrs. In kind it is ADME, organism-based. Also noted: dose 0.5 mg/kg, route intravenous. The following applies: read-out: Drug uptake. Summed up: as §1
The nature of data set [13]: Ratio of drug level in brain to plasma in rat at 0.5 mg/kg, iv. In kind it is ADME, organism-based. Details: dose 0.5 mg/kg, route intravenous. The method in brief:
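Brain/plasma ratio calculated from total plasma and brain exposure after 0.5 mg/Kg i.v. in rat, corrected for fraction unbound in plasma and brain tissue, the latter determined by ultracentrifugation in rat tissues.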

Data set [14] can be described thus: Drug uptake in rat brain at 0.5 mg/kg, iv after 0.5 hrs. In kind it is ADME, organism-based. Also noted: dose 0.5 mg/kg, route intravenous. The following applies: read-out: Drug uptake. The method in brief: as §1
Data set [15] is described as follows: Plasma concentration in rat at 0.5 mg/kg, iv after 0.5 hrs. In kind it is ADME, organism-based. Also noted: dose 0.5 mg/kg, route intravenous. The method in brief:
as §1

The nature of data set [16]: Cmax in rat at 2 mg/kg, po. The class given is ADME, organism-based. Also noted: dose 2 mg/kg, route oral. The following applies: in vivo.
Data set [17] can be described thus: Clearance in rat at 0.5 mg/kg, iv. The following applies: in vivo. In kind it is ADME, organism-based. Details: dose 0.5 mg/kg, route intravenous. The method in brief:
as §2

A short description of data set [18]: Drug uptake in rat blood at 0.5 mg/kg, iv after 0.5 hrs. Also noted: dose 0.5 mg/kg, route intravenous. The class given is ADME, organism-based. Conditions: read-out: Drug uptake. The method in brief: as §1

What is called EC50 is the midpoint of the concentration-response curve. One may read the IC50 as the concentration that gives 50% inhibition. For orientation: bioavailability means the share of a dose that reaches the circulation, judged against a reference dose that is usually intravenous. Low values mean little systemic uptake, high ones much systemic uptake. As a reminder, the efflux ratio is a quotient of directional permeabilities that is used to spot active efflux. Broadly, the MRT is the average time that molecules of a dose stay in the body. The term Kp denotes the ratio of the level in a tissue or fluid to that in plasma or blood. What is called Cmax is the highest concentration seen after dosing. The clearance is the rate of elimination divided by the concentration.

In the case of `CCn1c(=O)n([C@H]2CCCN(c3cc(-c4ccc(F)cc4)nc(N)n3)C2)c2ncccc21`, the 50% effective concentration (EC50) in [1] amounted to 100 nM; in data set [10] it was 20 nM. The concentration at 2 h was 210 nM in [2], 700 nM in data set [4] and 130 nM in data set [12]. Besides, the results for the half-maximal inhibitory concentration (IC50) in [3] and in data set [11] were 14 nM and 43 nM, respectively. The Papp in data set [5] is 3.5 ×10⁻⁶ cm/s. In data set [6], this molecule returned a bioavailability of 99%. For the same molecule, in data set [7], the efflux ratio turned out to be 1.1. In [8], this molecule displayed an MRT of 5.2 h. For the same molecule, the Vd in [9] is 0.69 L/kg. Besides, in [13], the Kp amounted to 0.41. In addition, the concentration at 0.5 h in data set [14] was 380 nM; in data set [15] it was 2200 nM; in [18] it was 770 nM. In data set [16], this molecule showed a Cmax of 3400 nM. In data set [17], the clearance is 4 mL/min/kg.
